Laboratory results published in PMC6178240 (Molecular Therapy. Nucleic Acids, 2018).
Like-named read-outs stand apart in the source and are kept apart here.

What was measured:
[1] = system: orthotopic U87MG-Luc glioblastoma; assay: In vivo anti-tumor effects; parameters: species or system nude mice; conditions: 12 times over a 24-hr interval, after 12 days; for tumor growth (luminescence intensity) versus saline: 1 nmol/20 g i.v., n = 5 per group
In short: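 U87MG-Luc cells (3 × 10⁵ in 3 μL ice-cold PBS) were implanted stereotaxically into BALB/c nude mice (2 mm right of bregma, 3 mm deep). Dosing began once IVIS detected tumours. Twenty mice were randomised into 4 groups (2 male, 3 female each). Groups were saline, scrambled 1 nmol/20 g, or test 0.5 or 1 nmol/20 g, i.v. 12 times at 24-hr intervals. IVIS luminescence was read on days 0, 7 and 12, then excised brains were imaged.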

[2] = system: PIK3CB protein; assay: PIK3CB protein level by western blot in U87MG cells; assay type: cell-based, human; conditions: 72-hr treatment, normalized with GAPDH
[3] = system: orthotopic U87MG-Luc glioblastoma; assay: Survival monitoring assay; assay type: in vivo, nude mice; conditions: 3 nmol/20 g mixed with Gelofusine (4 mg/20 g) i.v. at 48-hr interval; for median survival time: n = 5
In short: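 Fifteen orthotopic U87MG-Luc nude mice were randomised into 3 groups (2 male, 3 female each). Each received saline, scrambled conjugate or test conjugate (3 nmol/20 g) i.v. every 48 hr, all mixed with Gelofusine (4 mg/20 g). Body weight was recorded daily and IVIS luminescence on days 0, 7 and 28. Mice were sacrificed at 40% loss of primary body weight.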

[4] = system: U87MG cells; assay: Cellular uptake by flow cytometry; assay type: cell-based, human
In short: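 U87MG cells were exposed to Cy5-labelled conjugate at 100, 200, 400 or 600 nM, or Cy5-labelled comparators at 600 nM, in Opti-MEM for 12 hr at 37°C. Cells were trypsinised, washed twice in PBS, resuspended, and Cy5 was read by flow cytometry. Receptor blocking used pre-treatment with excess unconjugated biRGD peptide.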

[5] = system: orthotopic U87MG-Luc glioblastoma; assay: Immunofluorescence analysis of frozen brain sections; assay type: in vivo, nude mice; conditions: 1 nmol/20 g i.v., confocal
In short: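 Orthotopic U87MG-Luc nude mice received a single i.v. dose of Cy5-labelled siRNA (1 nmol/20 g). Brains taken from the imaging study were frozen at –80°C and sectioned. Sections were stained for CD31 (vessels) and with DAPI, then imaged by confocal microscopy (Cy5 ex 640 nm, em 680 nm). Normal brain served as comparison.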

[6] = system: orthotopic U87MG-Luc glioblastoma; assay: In vivo distribution assay; parameters: species or system nude mice
In short: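 Orthotopic U87MG-Luc nude mice received a single i.v. dose (1 nmol/20 g) of Cy5-labelled conjugate, conjugate plus Gelofusine (4 mg/20 g), unconjugated Cy5-siRNA, or monovalent comparator. Whole-body IVIS Cy5 imaging (ex 640 nm, em 680 nm) was done at 12, 24, 36 and 48 hr. At 24 hr some mice were sacrificed and their tumours and major organs imaged ex vivo.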

[7] = system: U87MG cells; assay: Confocal fluorescence microscopy of intracellular distribution; assay type: cell-based, human; conditions: for intracellular distribution (Cy5, confocal): Opti-MEM
In short: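 U87MG cells were exposed to Cy5-labelled molecules at 600 nM in Opti-MEM for 12 hr at 37°C, with or without prior blocking using excess biRGD peptide. Cells were PBS-washed, fixed in 4% paraformaldehyde for 15 min at room temperature, stained with anti-TGN46 and an Alexa Fluor 488 secondary, then imaged by confocal microscopy.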

[8] = system: HeLa cells; assay: Cellular uptake by flow cytometry; assay type: cell-based; conditions: HeLa (αvβ3-negative), 600 nM, Opti-MEM, 12 h, 37°C, Cy5 flow cytometry
[9] = system: PIK3CB mRNA; assay: PIK3CB mRNA level by qRT-PCR in U87MG cells; assay type: cell-based, human; conditions: no transfection agent, 48 hr, normalized with GAPDH
[10] = system: U87MG cells; assay: Transwell migration assay; assay type: cell-based, human; conditions: 100-600 nM, 48-hr treatment, Matrigel-coated 8-μm inserts, migration 24 hr
In short: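 U87MG cells were exposed to test conjugate (100–600 nM) or scrambled conjugate (600 nM) in serum-free Opti-MEM for 24 hr, then held 48 hr with 10% serum. Cells (5 × 10⁴ in serum-free DMEM) were placed on Matrigel-coated (2 mg/mL) 8-μm inserts, with 10% FBS DMEM below, and allowed to migrate 24 hr. Crystal-violet-stained cells were counted in five random fields.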

[11] = system: U87MG cells; assay: Cell apoptosis analysis, Annexin V-FITC/PI flow cytometry; assay type: cell-based, human; conditions: 72 hr post-treatment
In short: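 U87MG cells attached 24 hr, then exposed to the test conjugate (100, 200, 400 or 600 nM) or scrambled conjugate (600 nM) in serum-free Opti-MEM for 24 hr; untreated control. 10% serum was then added and cells held 72 hr. Apoptosis was measured by Annexin V-FITC/PI staining per kit and read on a flow cytometer as apoptosis rate.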

[12] = system: kidneys; assay: Histopathological evaluation of kidneys; assay type: in vivo, nude mice; conditions: 1 nmol/20 g i.v., 12 times over a 24-hr interval, H&E
In short: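 Kidneys from orthotopic U87MG-Luc nude mice dosed i.v. 12 times at 24-hr intervals were used. Tissues were fixed at once in 4% paraformaldehyde, paraffin-embedded, cut into 5-μm sections and stained with H&E for histology.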

[13] = system: orthotopic U87MG-Luc glioblastoma; assay: ki67 staining and TUNEL assay of tumor sections; assay type: in vivo, nude mice
In short: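 Tumours from the anti-tumour study were used (saline, scrambled 1 nmol/20 g, or test 0.5 or 1 nmol/20 g, i.v. 12 times at 24-hr intervals). They were fixed in 4% paraformaldehyde, paraffin-embedded and cut into 5-μm sections. Sections were stained by Ki67 immunohistochemistry and TUNEL kit. Results were expressed as Ki67-positive/total cells and apoptotic index (TUNEL-positive/total cells).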

[14] = Immunogenicity evaluation, serum cytokines by ELISA; assay type: in vivo, BALB/c mice; conditions: 5nmol/20 g single injection, serum at 6hr
In short: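 Immunocompetent BALB/c mice (4–6 weeks, ~20 g) got a single injection of saline or test conjugate (5 nmol/20 g), alone or mixed with Gelofusine (4 mg/20 g). Serum was collected at 6 hr, and IL-6, IFN-β and TNF-α were measured by ELISA kit.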

[15] = system: PIK3CB mRNA; assay: In vivo silencing, PIK3CB mRNA in tumor by qRT-PCR; parameters: species or system human; conditions: versus saline and biRGD-siNC
[16] = system: PIK3CB protein; assay type: in vivo, human
[17] = Hepatotoxicity, serum ALT; parameters: species or system nude mice; conditions: serum from in vivo anti-tumor assay
In short: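 Serum came from orthotopic U87MG-Luc nude mice in the anti-tumour study. Dosing was saline, scrambled conjugate 1 nmol/20 g, or test conjugate 0.5 or 1 nmol/20 g, given i.v. 12 times at 24-hr intervals. Serum was collected after sacrifice on day 12. ALT was measured on an automated chemistry analyser following the manufacturer's instructions.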

[18] = Serum stability assay; assay type: in vitro ADME; conditions: 5 μL 20 μM mixed with 5 μL mouse serum, 37°C, 1.2% agarose gel
[19] = 0.5 nmol/20 g i.v. x12, versus saline and biRGD-siNC
[20] = 1 nmol/20 g i.v. x12, versus saline and biRGD-siNC

Substance: [cyclo(Arg-Gly-Asp-D-Phe-Lys)-Ahx]2-Glu-PEG-MAL (bicyclic or more) [biRGD-siNC, reference compound]
- tumor growth (luminescence intensity) versus saline [1]: no significant difference
- PIK3CB protein level, remaining amount ([2]; 600 nM): almost no effect
- course of body weight [3]: rapid decrease in body weight
- median survival time [3]: 23 days

Substance: [cyclo(Arg-Gly-Asp-D-Phe-Lys)-Ahx]2-Glu-PEG-MAL (bicyclic or more) [biRGD-siNC-Cy5]
- uptake after blocking integrin αvβ3 receptors ([4]; U87MG pre-treated with 1 μM unconjugated biRGD peptide, 37°C, 1 hr): inhibited
- uptake relative to cRGD-siNC-Cy5 ([4]; U87MG, 600 nM, 12 hr, Cy5 flow cytometry): approximately twice
- cellular uptake ([4]; U87MG, 100 to 600 nM, Opti-MEM, 12 hr, 37°C, Cy5 flow cytometry): enhanced cellular uptake that increased progressively
- saturation of uptake ([4]; U87MG, tested range 100 to 600 nM): No evidence of saturation of uptake
- Cy5 signal in sections of GBM-bearing brain tissues ([5]; CD31 staining): significantly higher
- Cy5 signal in sections of normal brain tissues [5]: little
- time of peak Cy5 fluorescence intensity of orthotopic GBM ([6]; 1 nmol/20 g i.v. single dose, IVIS): 24 h
- Cy5 fluorescence within the tumor and kidneys ([6]; 1 nmol/20 g i.v. single dose, IVIS at 12, 24, and 36 hr): high red Cy5 fluorescent expressions
- presence in other main organs (heart, spleen, and lung), ex vivo ([6]; 1 nmol/20 g i.v., organs excised at 24 hr): not found
- ex vivo targeting of GBM-bearing brain tissue ([6]; 1 nmol/20 g i.v., organs excised at 24 hr, ex vivo Cy5 imaging): specifically target the GBM-bearing brain tissue
- intracellular distribution after pre-treating with excess biRGD peptide ([7]; U87MG blocked with biRGD (1 μM)): inhibited
- intracellular distribution (Cy5, confocal) ([7]; U87MG, 600 nM): substantial uptake and wide distribution in the cell
- subcellular localization versus trans-Golgi marker TGN46 ([7]; U87MG, 600 nM, anti-TGN46/Alexa Fluor 488): substantial overlap with TGN46 protein
- cellular uptake [8]: no uptake

Substance: [cyclo(Arg-Gly-Asp-D-Phe-Lys)-Ahx]2-Glu-PEG-MAL (bicyclic or more) [biRGD-siPIK3CB]
- PIK3CB mRNA level, remaining amount ([9]; 400 nM): about 60%
- PIK3CB mRNA level, remaining amount ([9]; 600 nM): ~50%
- U87MG cell invasion (transwell migration) [10]: significantly inhibit
- apoptosis rate ([11]; 400 nM): 15.14%
- apoptosis rate ([11]; 600 nM): 20.76%
- tumor growth (luminescence intensity) versus saline and biRGD-siNC ([1]; 0.5 nmol/20 g i.v.): no significance
- tumor growth (luminescence intensity) versus saline [1]: significant tumor growth inhibition
- pathological sections of kidneys versus saline [12]: mild pathological changes in kidneys
- PIK3CB protein level, remaining amount ([2]; 400 nM): about 70%
- PIK3CB protein level, remaining amount ([2]; 600 nM): about 60%
- apoptotic tumor cells (TUNEL) [13, 19]: obviously higher number
- proliferative cells in tumors (ki67) [13, 19]: obviously decreased
- apoptotic tumor cells (TUNEL) [13, 20]: obviously higher number
- proliferative cells in tumors (ki67) [13, 20]: obviously decreased
- number of apoptotic tumor cells, 1 nmol/20 g group relative to 0.5 nmol/20 g group ([13]; TUNEL): about twice
- IFN-β level of the serum versus saline [14]: no significant difference
- IL-6 level of the serum versus saline [14]: no significant difference
- TNF-α level of the serum versus saline [14]: no significant difference
- PIK3CB mRNA expression in tumor ([15]; 0.5 nmol/20 g i.v. x12, qRT-PCR): obviously low expression
- PIK3CB mRNA expression in tumor ([15]; 1 nmol/20 g i.v. x12, qRT-PCR): obviously low expression
- course of body weight [3]: steady
- median survival time [3]: 26 days
- PIK3CB protein level in tumor (immunohistochemistry) ([16]; 0.5 nmol/20 g i.v. x12): remarkably low
- PIK3CB protein level in tumor (immunohistochemistry) ([16]; 1 nmol/20 g i.v. x12): remarkably low
- PIK3CB protein level in tumor (western blot) ([16]; 1 nmol/20 g i.v. x12): significantly decreased
- ALT level in the serum versus saline ([17]; mixed with Gelofusine): no statistically meaningful difference
- ALT level in the serum versus saline ([17]; Aeroset Chemistry Analyzer): no statistically meaningful difference
- degradation in mouse serum at 96 hr ([18]; 96 hr): low degradation

Substance: cyclo(Arg-Gly-Asp-D-Phe-Lys) (head to tail) [cRGD-siNC-Cy5, reference compound]
- intracellular distribution (Cy5, confocal) ([7]; U87MG, 600 nM): substantial uptake and wide distribution in the cell

Substance: siPIK3CB: sense 5′-AC(mC)(mU)G(mU)GGAUACUCAU(mU)A(mA)dTdT-3′, antisense 5′-U(mU)AA(mU)GAGUAUCCA(mC)AG(mG)(mU)dTdT-3′
- incubation time in mouse serum after which degraded ([18]; 0-96 hr): 48 h
